In ChEMBL document CHEMBL3098013, “Novel pyrazole integrated 1,3,4-oxadiazoles: synthesis, characterization and antimicrobial evaluation” (2014):
Values after ≈ are worked out from the molar mass of the structure shown.

Key:
Format in all cases: functional
[1] = test system: Fusarium verticillioides; experiment: Antimicrobial activity against Fusarium moniliforme MTCC 156 at 100 ug/ml after 48 hrs by disc diffusion method; conditions: MTCC 156, 48 h, read-out: DIZ
Outline: (§1)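 Agar diffusion read-out is the diameter of the inhibition zone in mm. Each test was run in six replicates and reported as mean ± standard deviation, taken from at least three determinations.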

[2] = test system: Fusarium oxysporum; experiment: Antimicrobial activity against Fusarium oxysporum MTCC 284 at 50 ug/ml after 48 hrs by disc diffusion method; conditions: MTCC 284, 48 h, read-out: DIZ; outline: as §1
[3] = test system: Klebsiella pneumoniae; experiment: Antimicrobial activity against Klebsiella pneumoniae MTCC 3384 at 50 ug/ml after 24 hrs by disc diffusion method; conditions: MTCC 3384, 24 h, read-out: DIZ; outline: as §1
[4] = test system: Aspergillus niger; experiment: Antimicrobial activity against Aspergillus niger MTCC 281 at 100 ug/ml after 48 hrs by disc diffusion method; conditions: MTCC 281, 48 h, read-out: DIZ; outline: as §1
[5] = test system: Staphylococcus aureus; experiment: Antimicrobial activity against Staphylococcus aureus MTCC 96 after 24 hrs by microdilution method; conditions: MTCC 96, 24 h
Outline: (§2)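 The minimal inhibitory concentration was determined by dilution, alongside minimal bactericidal concentration for bacterial strains and minimal fungicidal concentration for fungal strains. Tests were run in six replicates, and the value is the mean of at least three determinations.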

[6] = test system: Aspergillus flavus; experiment: Antimicrobial activity against Aspergillus flavus MTCC 873 after 48 hrs by microdilution method; conditions: MTCC 873, 48 h; outline: as §2
[7] = test system: Fusarium verticillioides; experiment: Antimicrobial activity against Fusarium moniliforme MTCC 156 after 48 hrs by microdilution method; conditions: MTCC 156, 48 h; outline: as §2
[8] = test system: Staphylococcus aureus; experiment: Antimicrobial activity against Staphylococcus aureus MTCC 96 at 100 ug/ml after 24 hrs by disc diffusion method; conditions: MTCC 96, 24 h, read-out: DIZ; outline: as §1
[9] = test system: Klebsiella pneumoniae; experiment: Antimicrobial activity against Klebsiella pneumoniae MTCC 3384 after 24 hrs by microdilution method; conditions: MTCC 3384, 24 h; outline: as §2
[10] = test system: Fusarium verticillioides; experiment: Antimicrobial activity against Fusarium moniliforme MTCC 156 at 50 ug/ml after 48 hrs by disc diffusion method; conditions: MTCC 156, 48 h, read-out: DIZ; outline: as §1
[11] = test system: Aspergillus niger; experiment: Antimicrobial activity against Aspergillus niger MTCC 281 at 50 ug/ml after 48 hrs by disc diffusion method; conditions: MTCC 281, 48 h, read-out: DIZ; outline: as §1
[12] = test system: Escherichia coli; experiment: Antimicrobial activity against Escherichia coli MTCC 724 at 100 ug/ml after 24 hrs by disc diffusion method; conditions: MTCC 724, 24 h, read-out: DIZ; outline: as §1
[13] = test system: Klebsiella pneumoniae; experiment: Antimicrobial activity against Klebsiella pneumoniae MTCC 3384 at 100 ug/ml after 24 hrs by disc diffusion method; conditions: MTCC 3384, 24 h, read-out: DIZ; outline: as §1
[14] = test system: Staphylococcus aureus; experiment: Antimicrobial activity against Staphylococcus aureus MTCC 96 at 50 ug/ml after 24 hrs by disc diffusion method; conditions: MTCC 96, 24 h, read-out: DIZ; outline: as §1
[15] = test system: Aspergillus niger; experiment: Antimicrobial activity against Aspergillus niger MTCC 281 after 48 hrs by microdilution method; conditions: MTCC 281, 48 h; outline: as §2
[16] = test system: Aspergillus flavus; experiment: Antimicrobial activity against Aspergillus flavus MTCC 873 at 50 ug/ml after 48 hrs by disc diffusion method; conditions: MTCC 873, 48 h, read-out: DIZ; outline: as §1
[17] = test system: Aspergillus flavus; experiment: Antimicrobial activity against Aspergillus flavus MTCC 873 at 100 ug/ml after 48 hrs by disc diffusion method; conditions: MTCC 873, 48 h, read-out: DIZ; outline: as §1
[18] = test system: Fusarium oxysporum; experiment: Antimicrobial activity against Fusarium oxysporum MTCC 284 at 100 ug/ml after 48 hrs by disc diffusion method; conditions: MTCC 284, 48 h, read-out: DIZ; outline: as §1
[19] = test system: Fusarium oxysporum; experiment: Antimicrobial activity against Fusarium oxysporum MTCC 284 after 48 hrs by microdilution method; conditions: MTCC 284, 48 h; outline: as §2
[20] = test system: Bacillus cereus; experiment: Antimicrobial activity against Bacillus cereus MTCC 8372 at 50 ug/ml after 24 hrs by disc diffusion method; conditions: MTCC 8372, 24 h, read-out: DIZ; outline: as §1
[21] = test system: Bacillus cereus; experiment: Antimicrobial activity against Bacillus cereus MTCC 8372 after 24 hrs by microdilution method; conditions: MTCC 8372, 24 h; outline: as §2
[22] = test system: Bacillus cereus; experiment: Antimicrobial activity against Bacillus cereus MTCC 8372 at 100 ug/ml after 24 hrs by disc diffusion method; conditions: MTCC 8372, 24 h, read-out: DIZ; outline: as §1
[23] = test system: Escherichia coli; experiment: Antimicrobial activity against Escherichia coli MTCC 724 after 24 hrs by microdilution method; conditions: MTCC 724, 24 h; outline: as §2
[24] = test system: Escherichia coli; experiment: Antimicrobial activity against Escherichia coli MTCC 724 at 50 ug/ml after 24 hrs by disc diffusion method; conditions: MTCC 724, 24 h, read-out: DIZ; outline: as §1

MIC [5] [µg/mL]	MIC [6] [µg/mL]	MIC [7] [µg/mL]	MIC [9] [µg/mL]	MIC [15] [µg/mL]	SMILES	zone of inhibition at 100 µg/mL [1] [mm]	zone of inhibition at 50 µg/mL [2] [mm]	zone of inhibition at 50 µg/mL [3] [mm]	zone of inhibition at 100 µg/mL [4] [mm]	MBC [5] [µg/mL]	MFC [6] [µg/mL]	MFC [7] [µg/mL]	zone of inhibition at 100 µg/mL [8] [mm]	MBC [9] [µg/mL]	zone of inhibition at 50 µg/mL [10] [mm]	zone of inhibition at 50 µg/mL [11] [mm]	zone of inhibition at 100 µg/mL [12] [mm]	zone of inhibition at 100 µg/mL [13] [mm]	zone of inhibition at 50 µg/mL [14] [mm]	MFC [15] [µg/mL]	also measured
35 (≈ 92.5 µM)	40 (≈ 106 µM)	55 (≈ 145 µM)	30 (≈ 79.3 µM)	45 (≈ 119 µM)	Cc1c(-c2nnc(-c3ccccc3)o2)c(-c2ccccc2)nn1-c1ccccc1	6	3	6	8	240 (≈ 634 µM)	280 (≈ 740 µM)	290 (≈ 766 µM)	7	220 (≈ 581 µM)	4	5	6	14	6	270 (≈ 713 µM)	zone of inhibition at 50 µg/mL [16]: 4 mm; zone of inhibition at 100 µg/mL [17]: 8 mm; zone of inhibition at 100 µg/mL [18]: 8 mm; MFC [19]: 275 µg/mL (≈ 727 µM); MIC [19]: 50 µg/mL (≈ 132 µM); zone of inhibition at 50 µg/mL [20]: 5 mm; MBC [21]: 230 µg/mL (≈ 608 µM); MIC [21]: 35 µg/mL (≈ 92.5 µM); zone of inhibition at 100 µg/mL [22]: 9 mm; MBC [23]: 260 µg/mL (≈ 687 µM); MIC [23]: 40 µg/mL (≈ 106 µM); zone of inhibition at 50 µg/mL [24]: 5 mm
40 (≈ 97.9 µM)	50 (≈ 122 µM)	40 (≈ 97.9 µM)	35 (≈ 85.7 µM)	45 (≈ 110 µM)	COc1ccc(-c2nn(-c3ccccc3)c(C)c2-c2nnc(-c3ccccc3)o2)cc1	6	4	4	6	240 (≈ 588 µM)	270 (≈ 661 µM)	290 (≈ 710 µM)	8	260 (≈ 637 µM)	3	2	14	9	4	275 (≈ 673 µM)	zone of inhibition at 50 µg/mL [16]: 2 mm; zone of inhibition at 100 µg/mL [17]: 8 mm; zone of inhibition at 100 µg/mL [18]: 6 mm; MFC [19]: 280 µg/mL (≈ 685 µM); MIC [19]: 40 µg/mL (≈ 97.9 µM); zone of inhibition at 50 µg/mL [20]: 4 mm; MBC [21]: 240 µg/mL (≈ 588 µM); MIC [21]: 50 µg/mL (≈ 122 µM); zone of inhibition at 100 µg/mL [22]: 9 mm; MBC [23]: 240 µg/mL (≈ 588 µM); MIC [23]: 35 µg/mL (≈ 85.7 µM); zone of inhibition at 50 µg/mL [24]: 8 mm
20 (≈ 42.7 µM)	40 (≈ 85.4 µM)	55 (≈ 117 µM)	25 (≈ 53.4 µM)	45 (≈ 96.1 µM)	Cc1c(-c2nnc(-c3ccc([N+](=O)[O-])cc3)o2)c(-c2ccc([N+](=O)[O-])cc2)nn1-c1ccccc1	18	8	8	14	155 (≈ 331 µM)	275 (≈ 587 µM)	290 (≈ 619 µM)	20	170 (≈ 363 µM)	8	6	22	16	12	275 (≈ 587 µM)	zone of inhibition at 50 µg/mL [16]: 8 mm; zone of inhibition at 100 µg/mL [17]: 11 mm; zone of inhibition at 100 µg/mL [18]: 16 mm; MFC [19]: 280 µg/mL (≈ 598 µM); MIC [19]: 50 µg/mL (≈ 107 µM); zone of inhibition at 50 µg/mL [20]: 14 mm; MBC [21]: 160 µg/mL (≈ 342 µM); MIC [21]: 20 µg/mL (≈ 42.7 µM); zone of inhibition at 100 µg/mL [22]: 22 mm; MBC [23]: 175 µg/mL (≈ 374 µM); MIC [23]: 25 µg/mL (≈ 53.4 µM); zone of inhibition at 50 µg/mL [24]: 12 mm
35 (≈ 85.7 µM)	45 (≈ 110 µM)	50 (≈ 122 µM)	45 (≈ 110 µM)	45 (≈ 110 µM)	COc1ccc(-c2nnc(-c3c(-c4ccccc4)nn(-c4ccccc4)c3C)o2)cc1	11	8	9	12	225 (≈ 551 µM)	270 (≈ 661 µM)	290 (≈ 710 µM)	12	240 (≈ 588 µM)	9	6	12	11	6	275 (≈ 673 µM)	zone of inhibition at 50 µg/mL [16]: 8 mm; zone of inhibition at 100 µg/mL [17]: 14 mm; zone of inhibition at 100 µg/mL [18]: 12 mm; MFC [19]: 280 µg/mL (≈ 685 µM); MIC [19]: 50 µg/mL (≈ 122 µM); zone of inhibition at 50 µg/mL [20]: 5 mm; MBC [21]: 220 µg/mL (≈ 539 µM); MIC [21]: 35 µg/mL (≈ 85.7 µM); zone of inhibition at 100 µg/mL [22]: 12 mm; MBC [23]: 235 µg/mL (≈ 575 µM); MIC [23]: 45 µg/mL (≈ 110 µM); zone of inhibition at 50 µg/mL [24]: 8 mm
